Laboratory results from ChEMBL document CHEMBL1153986, “Novel approach for chemotype hopping based on annotated databases of chemically feasible fragments and a prospective case study: new melanin concentrating hormone antagonists” (J Med Chem, 2009).
Blank lines part the entries; values can stand above or below the compound they belong to.

Legend:
[1] = biological target: T1, Melanin-concentrating hormone receptor 1 (Homo sapiens, UniProt Q99705); test: Antagonist activity at MCH1R; type: functional
T1 sequence (Q99705 whole entry): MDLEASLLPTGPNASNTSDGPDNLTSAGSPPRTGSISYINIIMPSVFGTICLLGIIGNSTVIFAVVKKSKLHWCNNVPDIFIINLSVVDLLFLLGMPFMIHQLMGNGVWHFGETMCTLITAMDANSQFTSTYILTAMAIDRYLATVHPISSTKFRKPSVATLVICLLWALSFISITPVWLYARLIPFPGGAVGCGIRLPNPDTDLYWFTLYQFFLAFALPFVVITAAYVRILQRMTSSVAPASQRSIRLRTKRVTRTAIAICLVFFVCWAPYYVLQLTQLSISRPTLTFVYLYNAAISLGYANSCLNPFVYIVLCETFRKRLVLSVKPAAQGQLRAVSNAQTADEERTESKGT
Summary of the method: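 MCH-1 receptor-expressing CHO cells seeded 24 h before (5000 cells/well), loaded with calcium assay kit containing 10 mM probenicide for 90 min at 37 °C, 5% CO2. Serial dilutions of compound added, 20 min at room temperature in the dark, then submaximal MCH challenge; intracellular calcium change recorded on FLIPR III.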

[2] = biological target: T1, Melanin-concentrating hormone receptor 1; test: Antagonist activity at MCH1R by [35S]GTPgammaS binding assay; type: functional
[3] = biological target: T1, Melanin-concentrating hormone receptor 1

Structure (SMILES): COc1cc(-n2cnc3cc(-c4ccccc4)ccc3c2=O)ccc1OCCN1CCCC1
Activity [1]: 2.1 nM

Structure (SMILES): Cn1cc(CCN2CCCC2)c2ccc(-n3ccc4nc(-c5ccc(Cl)cc5)sc4c3=O)cc21
Ki [1]: 3.16 nM

Structure (SMILES): COc1cc(-n2nnc3cc(-c4ccc(Cl)cc4)sc3c2=O)ccc1N1CC[C@@H](O)C1
IC50 [1]: > 5000 nM

Structure (SMILES): COc1cc(-n2ccnc(NCCc3ccccc3)c2=O)ccc1OCCN1CCCC1
IC50 [3]: 45.7 nM

Structure (SMILES): C(=C\c1ccc(-c2nnc(CSCCOc3ccccc3)o2)cc1)/CN1CCCC1
Activity [1]: 1.9 nM

Structure (SMILES): O=c1cc(/C=C/c2ccccc2)ccn1-c1ccc(OCCN2CCCC2)cc1
Activity [1]: 1.5 nM

Structure (SMILES): COc1cc(-n2ccnc(OCCc3ccccc3)c2=O)ccc1OCCN1CCCC1
IC50 [3]: 83.2 nM

Structure (SMILES): CC(C)N(C)c1nc2cc(-c3noc(COCc4ccc(Cl)cc4)n3)ccc2[nH]1
IC50 [1]: 7 nM

Structure (SMILES): COc1cc(-n2ccnc(CCCc3ccccc3)c2=O)ccc1OCCN1CCCC1
IC50 [3]: 105 nM

Results, then the compound that gave them:

IC50 [2]: 19 nM
Structure (SMILES): CN(C)CC1CCc2cc(NC(=O)c3ccc(-c4ccc(F)cc4)cc3)ccc2C1 (centres undefined)

Ki [1]: 3.3 nM
Structure (SMILES): CN[C@@H]1CCN(c2ccc(-n3ccc4cc(-c5ccc(C(F)(F)F)cc5)sc4c3=O)cn2)C1

IC50 [1]: > 100 nM
Structure (SMILES): CN(C)CCOc1ccc(-n2ccn(-c3ccc(Oc4ccccc4)cc3)c2=O)cc1

Ki [1]: 77 nM
Structure (SMILES): COc1cc(-c2cnc3[nH]c(-c4ccc(Cl)cc4)cn3c2=O)ccc1OCCN1CCCC1

Ki [1]: 3 nM
Structure (SMILES): CCN(CC)Cc1ccc2c(c1)CCC(N1CCN(CCc3ccc(F)cc3)CC1=O)C2 (centres undefined)
